hERG protect: hERG rescue from dofetilide block, primary screen, cell-based, CHO-hERG, FluxOR thallium flux, dofetilide IC70. dofetilide IC70 present. activation (rescue from dofetilide block), less the hit threshold, % at 10 µM. actives 0.51% (n = 310,000);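 active means activation above the mean of controls blocked by dofetilide plus 5 SD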;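 further: thallium influx through hERG after potassium depolarization seen as dye fluorescence rise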
KCNQ1 pot: potentiators or activators of KCNQ1 channel, primary screen, cell-based, thallium flux, high-throughput. Potassium voltage-gated channel subfamily KQT member 1 (Homo sapiens), P51787. CHO-K1 KCNQ1, thallium flux FluxOR fluorescence; hits give high values. B-score at 10 µM. actives 0.35% (n = 310,000). AID 2648, 2010;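 active means fluorescence ratio B-score, a plate-corrected score, at least three library SD, with initial intensity B-score within 5 SD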
Target sequence (P51787 whole entry, looked up): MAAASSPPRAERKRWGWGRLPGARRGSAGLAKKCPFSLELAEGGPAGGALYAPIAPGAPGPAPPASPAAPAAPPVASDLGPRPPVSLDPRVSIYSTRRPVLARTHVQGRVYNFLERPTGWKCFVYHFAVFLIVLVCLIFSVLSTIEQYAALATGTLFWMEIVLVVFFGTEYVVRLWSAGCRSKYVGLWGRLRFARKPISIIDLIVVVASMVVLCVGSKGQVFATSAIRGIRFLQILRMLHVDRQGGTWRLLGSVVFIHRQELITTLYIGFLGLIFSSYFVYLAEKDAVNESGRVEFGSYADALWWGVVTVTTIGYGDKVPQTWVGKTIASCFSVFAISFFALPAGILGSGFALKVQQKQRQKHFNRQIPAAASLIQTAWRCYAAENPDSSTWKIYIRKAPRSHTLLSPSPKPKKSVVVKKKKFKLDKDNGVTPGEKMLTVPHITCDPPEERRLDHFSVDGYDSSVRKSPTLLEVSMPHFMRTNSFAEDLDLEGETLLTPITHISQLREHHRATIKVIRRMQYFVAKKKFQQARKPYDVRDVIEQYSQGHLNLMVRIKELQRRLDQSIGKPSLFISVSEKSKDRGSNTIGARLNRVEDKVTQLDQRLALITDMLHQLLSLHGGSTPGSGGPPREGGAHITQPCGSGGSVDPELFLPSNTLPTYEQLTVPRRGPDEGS
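Assay system: stable KCNQ1 CHO-K1 line; medium: assay buffer, equal DMSO in all wells; timing: 90 min dye loading and 20 min compound exposure, both at room temperature; technique: kinetic FluxOR thallium fluorescence, 10-s 1-Hz baseline, 110-s post-stimulus read; read-out basis: B score of baseline-normalized fluorescence ratio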
Mot1-301 SUMO: yeast Mot1-301 growth rescue at high temperature, primary screen, SUMOylation pathway inhibitor project, S. cerevisiae, ATP luminescence, 38.5C | S. cerevisiae Mot1-301 growth rescue; percent above DMSO median, 100 means doubled | actives 1% (n = 320,000) | AID 2716, 2010 | growth rescue, % at 18.8 µM;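 active means every valid replicate shows activation above 250% relative to neutral control wells; inactive means the rest, any valid replicate at or below 250%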;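 further: OY570 slx delta 5 strain wells were the positive control but not used for scaling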
Cl transport mod: KCC2 cotransporter modulators, thallium flux, primary screen, cell-based, HEK293 KCC2, FluoZin-2 fluorescence, MLSMR; B-score of Tl+ flux slope (higher = more flux/activation; lower = inhibition) at 10 µM; actives 2.2% (n = 190,000); KCC2 cells, thallium flux FluoZin-2 fluorescence; Solute carrier family 12 member 5 (Homo sapiens), Q9H2X9; AID 1456, 2008;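 active means thallium flux slope and its plate-corrected score both differing from the plate sample mean at a set confidence after two filtering rounds, in either direction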;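 further: slope of fluorescence scaled to starting intensity during 10 to 20 s after thallium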
AI-2 QS mod: Vibrio harveyi AI-2 quorum sensing modulators, primary screen, JMH597 strain, luminescence/OD600 ratio; Vibrio harveyi JMH597 AI-2 luminescence/OD600 ratio, 9 h; hits give low values; strain lacks LuxN and CqsS sensors; 0 = neutral-control median; actives 0.4% (n = 300,000); activity change, % at 7.5 µM; in the data active means activity change below about -75%, passing the limit was not always enough;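 further: luminescence divided by OD600 gain over 9 h not by final OD600 alone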
KCNQ1 block: inhibitors of human KCNQ1 channel, primary screen, cell-based, thallium flux, high-throughput; Potassium voltage-gated channel subfamily KQT member 1 (Homo sapiens), P51787; B-score at 10 µM; actives 1.3% (n = 310,000); CHO-K1 KCNQ1, FluxOR thallium flux fluorescence; hits give high values;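 active means compounds whose thallium flux B-score, printed positive for inhibition, exceeds three library SD while starting fluorescence stays within three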;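 further: channel opened by potassium depolarization with thallium stimulus after 20 min compound exposure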
Numbers without * were called inactive. Sampled rows, rich in hits. Any-hit rate of the full collection: about 4.2%.

`COc1cccc(CNC(=O)CCS(=O)(=O)c2cccc3nonc23)c1` gave hERG protect -9, KCNQ1 pot inactive, Mot1-301 SUMO 286*, Cl transport mod 0.62, AI-2 QS mod 24 and KCNQ1 block inactive.
Screening O=C(NC(=S)N1CCN(c2ccccc2)CC1)c1ccccc1 returned hERG protect 10*, KCNQ1 pot 20*, Mot1-301 SUMO -10, AI-2 QS mod 8 and KCNQ1 block inactive.
`COc1cc2[nH]c(Cl)c([N+](=O)[O-])c2cc1OC` gave hERG protect -18, KCNQ1 pot inactive, Mot1-301 SUMO 180, Cl transport mod -0.3, AI-2 QS mod 7 and KCNQ1 block inactive.
`N#Cc1c(NC(=O)COC(=O)C2CC3C=CC2C3)oc(-c2ccccc2)c1-c1ccccc1` (stereo not drawn) gave hERG protect -18, KCNQ1 pot inactive, Mot1-301 SUMO 147, AI-2 QS mod 4 and KCNQ1 block 10*.
Screening COc1ccc(C(=O)CNc2cccc(F)c2)cc1 returned hERG protect -5, KCNQ1 pot inactive, Mot1-301 SUMO 8, AI-2 QS mod 14 and KCNQ1 block inactive.
`COc1ccccc1C(=O)NCCC(=O)NCc1ccncc1` gave Mot1-301 SUMO 0.
COc1cccc(NC(=O)C(c2ccccc2)N2CCN(CC(=O)N3CCOCC3)CC2)c1 (stereo not drawn) was read as Mot1-301 SUMO -2.
`CC1CN(C(=S)NC(=O)c2ccc(Cl)cc2)CC(C)O1` (stereo not drawn) gave hERG protect 6.4*, KCNQ1 pot inactive, Mot1-301 SUMO 234, AI-2 QS mod 6 and KCNQ1 block inactive.
For Cc1cccc(C(=O)NC(=S)NNC(=O)COc2c(C)cccc2C)c1 the results were hERG protect 17*, KCNQ1 pot 13*, Mot1-301 SUMO -18, Cl transport mod 37*, AI-2 QS mod -5 and KCNQ1 block inactive.
For COc1ccc(C(=O)Nc2sc(C)c(-c3ccccc3)c2C#N)cc1OC the results were hERG protect -5, KCNQ1 pot inactive, Mot1-301 SUMO 4, Cl transport mod -1.7, AI-2 QS mod 9 and KCNQ1 block 6*.
`CCOC(=O)C1CCN(C(=O)C2CCCN(S(=O)(=O)c3ccc(OCC)c(Cl)c3)C2)CC1` (stereo not drawn) gave hERG protect -21, KCNQ1 pot inactive, Mot1-301 SUMO 1, AI-2 QS mod 13 and KCNQ1 block inactive.
Screening COc1cccc(C(=O)NNC(=O)C(=O)Nc2ccc(C)cc2)c1 returned hERG protect 27*, KCNQ1 pot 37*, Mot1-301 SUMO -2, AI-2 QS mod 14 and KCNQ1 block inactive.
`CCCCc1ccc(NC(=O)CSc2nc(=O)n(CCCN3CCOCC3)c3c2CCC3)cc1` gave hERG protect -14, KCNQ1 pot inactive, Mot1-301 SUMO 536*, AI-2 QS mod -3 and KCNQ1 block inactive.
`Cc1ccc(C2(c3ccc(C)cc3)CC2C(=O)Nc2ccc([N+](=O)[O-])cc2O)cc1` (stereo not drawn) gave hERG protect -11, KCNQ1 pot inactive, Mot1-301 SUMO -8, Cl transport mod 0.017, AI-2 QS mod 43 and KCNQ1 block 11*.
Cc1ccc(/C=N/Nc2ccc(C(=O)O)cc2)s1 was read as hERG protect -13, KCNQ1 pot inactive, Mot1-301 SUMO 0, Cl transport mod -0.042, AI-2 QS mod -95* and KCNQ1 block inactive.
COc1ccc(C2/C(=C(\O)c3ccc4c(c3)CC(C)O4)C(=O)C(=O)N2Cc2cccnc2)c(OC)c1 (stereo not drawn) was read as hERG protect -8, KCNQ1 pot inactive, Mot1-301 SUMO -8, AI-2 QS mod 31 and KCNQ1 block inactive.
For COCCN(C(=O)C1=COCCO1)c1c(N)n(Cc2ccccc2)c(=O)[nH]c1=O the results were hERG protect -11, KCNQ1 pot inactive, Mot1-301 SUMO -7, AI-2 QS mod 24 and KCNQ1 block inactive.
`CCn1nnc2sc3c(c2c1=O)CCC(C)C3` (stereo not drawn) gave hERG protect -5, KCNQ1 pot inactive, Mot1-301 SUMO 267, Cl transport mod -0.92, AI-2 QS mod 19 and KCNQ1 block inactive.
`C/C(=N\N=C1\NC(=O)C(CC(=O)Nc2ccccc2F)S1)C1CCCCC1` (stereo not drawn) gave hERG protect -7, KCNQ1 pot inactive, Mot1-301 SUMO -19, AI-2 QS mod 25 and KCNQ1 block inactive.
For CCOc1ccc(/C=C/C(=O)c2cc(Br)ccc(=O)c2O)cc1 the results were Mot1-301 SUMO -19 and Cl transport mod 31*.
Screening CC/C(=N\NC(=O)c1ccc(Br)cc1)c1ccccc1 returned hERG protect -11, KCNQ1 pot inactive, Mot1-301 SUMO 77, Cl transport mod 1.4, AI-2 QS mod 7 and KCNQ1 block inactive.
`Cc1ccccc1-c1cc(C(=O)NCC2CC2)nn1CC1CC(c2cccc([N+](=O)[O-])c2)=NO1` (stereo not drawn) gave Mot1-301 SUMO -3.
O=Cc1ccc(OCCN2CCCC2=O)cc1 was read as hERG protect -4, KCNQ1 pot inactive, Mot1-301 SUMO 15, AI-2 QS mod 9 and KCNQ1 block inactive.
For CC(C)CC(=O)Nc1ccc2c3c(cccc13)CC2 the results were hERG protect 4, KCNQ1 pot inactive, Mot1-301 SUMO 389*, Cl transport mod 0.44, AI-2 QS mod 19 and KCNQ1 block inactive.
CCc1nnc(SCC(=O)NC2CCCC2)nc1CC was read as hERG protect -3, KCNQ1 pot inactive, Mot1-301 SUMO 4, Cl transport mod 0.011, AI-2 QS mod 18 and KCNQ1 block inactive.
Screening COc1ccc(-c2nc(SCc3ccccc3)n(S(C)(=O)=O)n2)cc1 returned hERG protect -7, KCNQ1 pot inactive, Mot1-301 SUMO 17, Cl transport mod 0.0018, AI-2 QS mod 6 and KCNQ1 block inactive.

Screening results deposited in PubChem by several laboratories.
